# Calls of active or inactive are those of the source. No cut-off for these calls is given here.
# Assays:
# [1] = target: T1, Mineralocorticoid receptor (Rattus norvegicus) (UniProt P22199); assay: Relative binding affinity to the rat mineralocorticoid receptor determined in rat renal cytosol using [3]Ald as ligand
# T1 sequence (whole entry): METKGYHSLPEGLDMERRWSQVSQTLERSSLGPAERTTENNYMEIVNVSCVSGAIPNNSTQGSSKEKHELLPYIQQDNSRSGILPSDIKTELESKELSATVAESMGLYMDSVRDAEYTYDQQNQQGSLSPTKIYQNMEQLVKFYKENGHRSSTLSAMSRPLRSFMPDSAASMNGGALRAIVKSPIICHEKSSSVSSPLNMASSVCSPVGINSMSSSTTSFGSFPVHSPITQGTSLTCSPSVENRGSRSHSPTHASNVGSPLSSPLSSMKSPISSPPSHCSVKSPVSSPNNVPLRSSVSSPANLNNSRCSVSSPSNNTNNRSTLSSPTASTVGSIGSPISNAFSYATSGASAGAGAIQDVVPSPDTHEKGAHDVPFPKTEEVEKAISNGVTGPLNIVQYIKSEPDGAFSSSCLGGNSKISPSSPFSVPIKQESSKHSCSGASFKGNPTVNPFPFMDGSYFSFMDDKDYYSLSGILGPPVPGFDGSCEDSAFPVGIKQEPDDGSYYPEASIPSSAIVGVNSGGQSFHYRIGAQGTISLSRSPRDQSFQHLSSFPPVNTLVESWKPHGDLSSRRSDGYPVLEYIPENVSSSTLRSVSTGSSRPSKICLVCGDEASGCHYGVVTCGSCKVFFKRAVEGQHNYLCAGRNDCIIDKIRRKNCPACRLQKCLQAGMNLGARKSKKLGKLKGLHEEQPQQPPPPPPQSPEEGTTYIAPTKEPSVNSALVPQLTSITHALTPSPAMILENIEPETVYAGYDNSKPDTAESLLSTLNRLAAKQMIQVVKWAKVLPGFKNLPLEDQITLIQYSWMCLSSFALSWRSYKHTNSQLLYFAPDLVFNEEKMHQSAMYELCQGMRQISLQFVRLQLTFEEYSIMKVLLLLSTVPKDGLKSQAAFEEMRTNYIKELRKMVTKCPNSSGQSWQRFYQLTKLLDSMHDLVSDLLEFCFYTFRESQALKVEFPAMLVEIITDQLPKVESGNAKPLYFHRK
# Procedure, shortened: (§1)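 Renal cytosol came from male Sprague-Dawley rats (4-8 weeks) adrenalectomized bilaterally 1 or 2 days earlier. It was incubated with various competitor concentrations and about 1 nM [3H]Ald for 42-48 h at 0 °C or 100-120 min at 25 °C. Bound and free steroid were separated by DCC.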
# [2] = target: T1, Mineralocorticoid receptor (Rattus norvegicus); assay: Relative binding affinity against mineralocorticoid receptor determined in rat renal cytosol using [3]Ald as ligand; procedure, shortened: as §1
# [3] = target: T1, Mineralocorticoid receptor (Rattus norvegicus); assay: In vivo relative Mineralocorticoid activity in Male Sprague-Dawley rats; assay type: functional, organism-based
# [4] = target: T1, Mineralocorticoid receptor (Rattus norvegicus); assay: Relative binding affinity against Mineralocorticoid receptor in Male Sprague-Dawley rats; procedure, shortened: as §1
# [5] = target: T1, Mineralocorticoid receptor (Rattus norvegicus); assay: Antagonist activity against Mineralocorticoid receptor after po administration in Male Sprague Dawley rats; (-) = negative; assay type: functional, organism-based
# Procedure, shortened: (§2)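 Male rats were bilaterally adrenalectomized (bioassay modified from Kagawa). Ald (1 µg/kg) was given sc, immediately followed by test compound in sesame oil sc or orally. Urine was collected from 2 to 6 h after steroid. Potency came from the urinary Na/K ratio of sample versus control, with 95% confidence limits.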
# [6] = target: T1, Mineralocorticoid receptor (Rattus norvegicus); assay: Antagonist activity against Mineralocorticoid receptor after subcutaneous administration in Male Sprague Dawley rats; (+) =positive; assay type: functional, organism-based; conditions: filed as antagonist; procedure, shortened: as §2
# [7] = target: T1, Mineralocorticoid receptor (Rattus norvegicus); assay: Antagonist activity against Mineralocorticoid receptor after oral administration in Male Sprague Dawley rats; (+) =positive; assay type: functional, organism-based; conditions: filed as antagonist; procedure, shortened: as §2
# [8] = target: T2, Progesterone receptor (Rattus norvegicus) (UniProt Q63449); assay: Relative binding affinity against progesterone receptor determined in rat […] cytosol using [3H]DHT as ligand
# T2 sequence (whole entry): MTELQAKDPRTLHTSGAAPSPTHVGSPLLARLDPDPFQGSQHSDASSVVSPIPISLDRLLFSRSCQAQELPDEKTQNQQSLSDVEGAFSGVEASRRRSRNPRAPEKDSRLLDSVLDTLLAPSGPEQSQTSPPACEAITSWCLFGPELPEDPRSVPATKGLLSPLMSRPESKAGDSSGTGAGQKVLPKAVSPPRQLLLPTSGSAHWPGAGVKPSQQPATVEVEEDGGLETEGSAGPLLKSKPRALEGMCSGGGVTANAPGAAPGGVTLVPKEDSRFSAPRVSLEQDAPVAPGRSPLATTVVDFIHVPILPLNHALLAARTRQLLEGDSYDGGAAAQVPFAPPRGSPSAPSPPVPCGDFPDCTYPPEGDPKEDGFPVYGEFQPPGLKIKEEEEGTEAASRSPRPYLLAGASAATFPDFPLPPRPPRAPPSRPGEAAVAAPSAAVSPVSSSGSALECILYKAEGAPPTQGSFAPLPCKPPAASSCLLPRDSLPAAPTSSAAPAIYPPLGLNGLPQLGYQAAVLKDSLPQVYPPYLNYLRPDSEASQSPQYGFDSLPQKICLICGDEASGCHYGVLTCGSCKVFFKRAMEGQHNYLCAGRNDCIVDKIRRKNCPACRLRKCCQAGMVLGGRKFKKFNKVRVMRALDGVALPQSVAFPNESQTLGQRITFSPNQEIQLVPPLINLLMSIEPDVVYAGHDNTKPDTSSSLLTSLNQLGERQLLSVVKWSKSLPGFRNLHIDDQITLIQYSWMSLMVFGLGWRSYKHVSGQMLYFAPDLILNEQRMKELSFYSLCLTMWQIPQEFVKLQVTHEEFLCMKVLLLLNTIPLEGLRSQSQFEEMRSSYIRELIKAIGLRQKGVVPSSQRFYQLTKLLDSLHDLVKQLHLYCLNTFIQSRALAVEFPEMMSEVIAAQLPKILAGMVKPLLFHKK
# [9] = target: T3, Androgen receptor (Rattus norvegicus) (UniProt P15207); assay: Relative binding affinity against Androgen receptor in Male Sprague-Dawley rats
# T3 sequence (whole entry): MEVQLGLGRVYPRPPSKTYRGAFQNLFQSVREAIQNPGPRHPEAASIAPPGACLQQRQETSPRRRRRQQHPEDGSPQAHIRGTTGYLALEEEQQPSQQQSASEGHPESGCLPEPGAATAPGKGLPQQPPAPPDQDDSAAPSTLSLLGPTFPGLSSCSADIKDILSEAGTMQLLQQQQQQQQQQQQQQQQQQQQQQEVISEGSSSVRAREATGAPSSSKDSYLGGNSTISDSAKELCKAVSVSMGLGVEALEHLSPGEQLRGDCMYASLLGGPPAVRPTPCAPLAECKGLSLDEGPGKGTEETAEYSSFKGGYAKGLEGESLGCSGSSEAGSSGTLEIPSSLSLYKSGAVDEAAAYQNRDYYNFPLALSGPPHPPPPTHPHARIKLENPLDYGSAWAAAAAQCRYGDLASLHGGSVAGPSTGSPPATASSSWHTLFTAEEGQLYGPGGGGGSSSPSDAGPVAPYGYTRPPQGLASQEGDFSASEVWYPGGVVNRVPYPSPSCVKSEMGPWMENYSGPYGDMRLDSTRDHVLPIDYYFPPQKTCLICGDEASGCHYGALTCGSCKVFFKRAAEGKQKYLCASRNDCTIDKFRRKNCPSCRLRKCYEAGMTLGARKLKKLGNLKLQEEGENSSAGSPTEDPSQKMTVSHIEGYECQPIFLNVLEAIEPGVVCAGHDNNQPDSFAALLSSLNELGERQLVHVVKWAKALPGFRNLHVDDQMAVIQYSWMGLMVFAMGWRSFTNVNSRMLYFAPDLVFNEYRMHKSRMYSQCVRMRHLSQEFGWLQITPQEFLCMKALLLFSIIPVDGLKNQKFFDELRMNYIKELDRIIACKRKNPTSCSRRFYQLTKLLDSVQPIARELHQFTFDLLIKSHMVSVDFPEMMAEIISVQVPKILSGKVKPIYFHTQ
# Procedure, shortened: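 Rat ventral prostate cytosol from 4-8-week-old rats castrated 1 day earlier. Incubated with various competitor concentrations and about 1 nM [3H]DHT or [3H]methyltrienolone for 16-20 h at 0 °C. Bound and free steroid separated by dextran-coated charcoal.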
# [10] = target: T3, Androgen receptor (Rattus norvegicus); assay: In vivo relative androgenic activity in Male Sprague-Dawley rats; assay type: functional, organism-based
# [11] = target: T1, Mineralocorticoid receptor (Rattus norvegicus); assay: Antagonist activity against Mineralocorticoid receptor was determined after subcutaneous administration in Male Sprague Dawley rats; assay type: functional, organism-based; procedure, shortened: as §2
# [12] = target: T1, Mineralocorticoid receptor (Rattus norvegicus); assay: Antagonist activity against Mineralocorticoid receptor after oral administration in Male Sprague Dawley rats; (-) = negative; assay type: functional, organism-based; procedure, shortened: as §2
# [13] = target: T1, Mineralocorticoid receptor (Rattus norvegicus); assay: Relative anti-mineralocorticoid potency compared to Spironolactone after oral administration; assay type: functional, organism-based; procedure, shortened: as §2
# Rattus norvegicus = species: Rattus norvegicus; assay: Displacement of [3H]promegestone from progestin receptor of rat uterine cytosol at 0 degree Centigrade
# Procedure, shortened: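 Uteri from estradiol-primed rats supplied the cytosol. It was incubated with various competitor concentrations and about 1 nM [3H]promegestone for 16-20 h at 0 °C. Bound and free steroid were separated by DCC. RBA (progesterone = 100%) = 100 × ratio of the 50%-inhibition concentrations of standard and competitor.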
# [14] = target: T1, Mineralocorticoid receptor (Rattus norvegicus); assay: Displacement of [3]Aldosterone from mineralocorticoid receptor of rat renal cytosol at 0 degree Centigrade; procedure, shortened: as §1
# [15] = target: T2, Progesterone receptor (Rattus norvegicus); assay: Relative binding affinity against progesterone receptor in […]
# [16] = target: T2, Progesterone receptor (Rattus norvegicus); assay: In vivo relative Progestational activity in Male Sprague-Dawley rats was determined.; assay type: functional, organism-based
# [17] = target: T1, Mineralocorticoid receptor (Rattus norvegicus); assay: Agonist activity against Mineralocorticoid receptor was determined after subcutaneous administration in Male Sprague Dawley rats; (+) =positive; assay type: functional, organism-based; conditions: filed as agonist
structure (smiles),measurement,setting,value
CC12C=CC(=O)C=C1CCC1C2C=CC2(C)C1C1CC1[C@@]21CCC(=O)O1 (stereo partly drawn),RBA,[1],440%
same,RBA,[2],220%
C[C@]12CC[C@@H]3C4CCC(=O)C=C4CC[C@H]3[C@@H]1CC[C@@H]2C(=O)CO (stereo partly drawn),Relative activity,[3],1.5
same,relative binding affinity (RBA),[4],170
CC(C)(C)C(=O)S[C@@H]1CC2=CC(=O)C=CC2(C)C2C=CC3(C)C(CC[C@@]34CCC(=O)O4)C21 (stereo partly drawn),Activity,[5],inactive
same,Activity,[6],Antagonist
same,Activity,[7],Antagonist
same,RBA,[1],530%
same,RBA,[2],1000%
same,RBA,[8],18%
CC12C=CC3C(CCC4CC(=O)CCC43C)C1CCC2O (stereo not drawn),relative binding affinity (RBA),[9],81
same,Relative activity,[10],1
CC(=O)S[C@@H]1CC2=CC(=O)CCC2(C)C2C=CC3(C)C(C4CC4[C@@]34CCC(=O)O4)C21 (stereo partly drawn),Activity,[11],inactive
same,RBA,[1],> 1000%
same,RBA,[2],370%
same,RBA,[8],89%
CC12C=CC(=O)C=C1[C@H]1C[C@H]1C1C2C=CC2(C)C1CC[C@@]21CCC(=O)O1 (stereo partly drawn),Activity,[12],inactive
same,Activity,[5],inactive
same,Relative potency,[13],1.31
same,Activity,[6],Antagonist
same,RBA,[1],48%
same,RBA,[2],32%
same,RBA,[8],1.9%
CC12CCC(=O)C=C1C[C@@H](SC(=O)c1ccccc1)C1C2C=CC2(C)C1CC[C@@]21CCC(=O)O1 (stereo partly drawn),Activity,[11],inactive
same,RBA,Rattus norvegicus,25%
same,RBA,[14],11%
same,RBA,[1],18%
CC(=O)[C@H]1CC[C@H]2[C@@H]3CCC4=CC(=O)CC[C@@H]4[C@H]3CC[C@]12C,relative binding affinity (RBA),[15],650
same,Relative activity,[16],10.7
C[C@]12CCC(=O)C=C1CC[C@@H]1[C@@H]2[C@H]2C[C@]3(CO2)[C@@H](C(=O)CO)CC[C@@H]13,relative binding affinity (RBA),[4],50
CC12C=CC(=O)C=C1C[C@@H](SC(=O)c1ccccc1)C1C2C=CC2(C)C1CC[C@@]21CCC(=O)O1 (stereo partly drawn),Activity,[17],Agonist
same,Activity,[11],inactive
same,RBA,[1],37%
same,RBA,[2],3.7%
C[C@]12CCC(=O)C=C1C=C[C@@H]1[C@@H]2CC[C@@]2(C)[C@H]1CC[C@@]21CCC(=O)O1,Activity,[12],inactive
same,Activity,[6],Antagonist
same,RBA,[1],2.9%
same,RBA,[2],1.7%
